# In ChEMBL document CHEMBL3865841, “Photosensitizer (PS)-cyanine dye (CD) conjugates: Impact of the linkers joining the PS and CD moieties and their orientation in tumor-uptake and photodynamic therapy (PDT)” (Eur J Med Chem, 2016):
# Activity calls are given as the source filed them. The calls are words filed in the database; no cut-off is given here.
# Legend:
# [1] = Phototoxicity against human U87 cells assessed as reduction in cell viability preincubated for 24 hrs with subsequent irradiation 4 J/cm2 followed by 48 hrs incubation in dark by MTT assay; type: functional, cell-based, U-87MG ATCC; conditions: U-87 MG, light or radiation study
# Procedure, shortened: (§1)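 Colon-26 (RPMI-1640, 10% FCS) or U87 (MEM, 10% FCS) cells at 5000/well were given conjugate at 0–4 µM for 24 h. Compounds were formulated in 1% Tween-80/D5W and diluted in medium. Cells were washed and refed, then irradiated at 4 J/cm², 3.2 mW/cm². Then 44 h at 37°C in the dark, MTT 4 h, DMSO, A560. EC50 at 4 J/cm². Colon-26: two independent experiments, triplicates.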
# [2] = Drug uptake in human U87 cell mitochondria assessed as color overlay at 0.25 to 2 uM after 4 to 24 hrs in dark by mitotracker red dye-based confocal microscopic analysis; type: ADME; conditions: u-87mg atcc
# Procedure, shortened: (§2)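 U87 glioblastoma cells seeded at 1.25 × 10⁵ in glass-bottom dishes, cultured 24–48 h, then given conjugate at 0.25, 0.5, 1.0 or 2.0 µM in the dark at 37°C for 4 h and 24 h. Co-stained with MitoTracker Red 2.5 nM for 10 min and FluoSpheres yellow/green 1/10,000 of a 1/10 stock for 24 h. Confocal imaging with excitation 488, 543 and 633 nm.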
# [3] = Drug uptake in Balb/c mouse liver implanted with mouse Colon 26 cells at 0.3 umol/kg, iv after 24 hrs by reflectance spectroscopic analysis; type: ADME, organism-based; conditions: in vivo
# [4] = Phototoxicity against mouse Colon 26 cells implanted in Balb/c mouse assessed as tumor cure incidents at 1.5 umol/kg, iv preincubated for 24 hrs with subsequent irradiation at 128 J/cm2 measured after 60 days; type: functional
# Procedure, shortened: (§3)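 BALB/c mice bore s.c. Colon-26 tumors (1 × 10⁶ cells, shoulder) of 4–5 mm. Conjugate given i.v. via tail vein at 0.4, 0.75, 1.5, 2.5 or 3.5 µmol/kg. At 24 h unanesthetized mice got 665 nm laser, 128 J/cm², 14 mW/cm², 1.1 cm spot. Regrowth checked daily, volume L*W²/2. Cure = no palpable tumor by day 60; euthanasia at 400 mm³.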
# [5] = Drug uptake in mouse colon 26 cell lysosomes assessed as color overlay at 0.25 to 2 uM after 4 to 24 hrs in dark by FluoSpheres yellow green dye-based confocal microscopic analysis; type: ADME, Lysosome; conditions: colon 26, 2 µM
# Procedure, shortened: (§4)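 Colon-26 cells seeded at 1.25 × 10⁵ in glass-bottom dishes, cultured 24–48 h, then given conjugate at 0.25, 0.5, 1.0 or 2.0 µM in the dark at 37°C for 4 h and 24 h. Co-stained with MitoTracker Red 2.5 nM for 10 min and FluoSpheres yellow/green 1/10,000 of a 1/10 stock for 24 h. Media replaced before Leica TCS SP2 confocal imaging; excitation 488 (lysosome), 543 (mitochondria), 633 nm (HPPH).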
# [6] = Drug uptake in mouse colon 26 cell mitochondria assessed as color overlay at 0.25 to 2 uM after 4 to 24 hrs in dark by mitotracker red dye-based confocal microscopic analysis; type: ADME; conditions: colon 26, 2 µM; procedure, shortened: as §4
# [7] = Drug uptake in human U87 cell lysosomes assessed as color overlay at 0.25 to 2 uM after 4 to 24 hrs in dark by FluoSpheres yellow green dye-based confocal microscopic analysis; type: ADME, Lysosome; conditions: u-87mg atcc; procedure, shortened: as §2
# Mus musculus [8] = assay: Toxicity in Balb/c mouse implanted with mouse Colon 26 cells assessed as mortality at 2.5 to 3.5 umol/kg, iv preincubated for 24 hrs subsequent irradiation at 128 J/cm2 measured up to 60 days; type: organism-based; conditions: in vivo, 1440 h
# Procedure, shortened: (§5)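 BALB/c mice carried s.c. Colon-26 tumours (1 × 10⁶ cells, right posterior shoulder) grown to 4–5 mm. Conjugates were given i.v. via the tail vein at 0.4–3.5 µmol/kg. At 24 h, unanaesthetised restrained mice received 665 nm laser light on a 1.1 cm spot (128 J/cm², 14 mW/cm²). Mice were observed daily for up to 60 days for death or morbidity, which led to euthanasia.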
# Mus musculus [9] = assay: Toxicity in Balb/c mouse implanted with mouse Colon 26 cells assessed as morbidity at 2.5 to 3.5 umol/kg, iv preincubated for 24 hrs subsequent irradiation at 128 J/cm2 measured up to 60 days; type: organism-based; conditions: in vivo, 1440 h; procedure, shortened: as §5
# [10] = Phototoxicity against mouse Colon 26 cells assessed as reduction in cell viability preincubated for 24 hrs with subsequent 4 J/cm2 irradiation measured after 48 hrs incubation in dark by MTT assay; type: functional, cell-based; conditions: Colon 26, light or radiation study; procedure, shortened: as §1
# [11] = Ratio of drug uptake in tumor to skin in Balb/c mouse implanted with mouse Colon 26 cells at 0.3 umol/kg, iv after 24 hrs by reflectance spectroscopic analysis; type: ADME, organism-based; conditions: in vivo
# [12] = Phototoxicity against mouse Colon 26 cells implanted in Balb/c mouse assessed as tumor cure incidents at 3.5 umol/kg, iv pretreated for 24 hrs subsequent irradiation at 128 J/cm2 measured after 60 days relative to control; type: functional; procedure, shortened: as §3
# Colon 26 = assay: Phototoxicity against mouse Colon 26 cells implanted in Balb/c mouse assessed as increase in tumor cure incidents at 0.75 to 1.5 umol/kg, iv preincubated for 24 hrs with subsequent irradiation at 128 J/cm2 measured up to 60 days; type: functional, organism-based; procedure, shortened: as §3
# U-87MG ATCC = assay: Phototoxicity against human U87 cells xenografted in immunocompromized nude mouse assessed as increase in tumor cure incidents at 1.5 umol/kg, iv preincubated for 24 hrs subsequent irradiation at 128 J/cm2 measured after 60 days; type: functional, organism-based
# Procedure, shortened: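 Athymic nude mice bore s.c. U87 tumors (2 × 10⁶ cells) of 4–5 mm. Conjugate given i.v. at 1.5 µmol/kg. At 24 h post-injection tumors got 665 nm laser light, 128 J/cm², 14 mW/cm². Mice followed daily for regrowth; cure = no palpable tumor by day 60.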
# [13] = Drug uptake in immunocompromized nude mouse tumor xenografted with human U87 cells at 0.03 umol/kg, iv after 24 to 72 hrs by reflectance spectroscopic analysis; type: ADME, organism-based, Neoplasm, U-87MG ATCC; conditions: in vivo
# [14] = Drug uptake in mouse colon 26 cell mitochondria assessed as color overlay at 1 uM after 24 hrs in dark by mitotracker red dye-based confocal microscopic analysis; type: ADME; conditions: colon 26, 24 h
# Procedure, shortened: (§6)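 Colon-26 cells held with conjugate at 1 µM, imaged 24 h later by confocal microscopy. Lysosomal dye FluoSpheres yellow green at 1/100,000 dilution of commercial stock; mitochondrial MitoTracker Red at 2.5 nM for 10 min. Overlays of the conjugate signal with each organelle dye.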
# [15] = Drug uptake in human U87 cell mitochondria assessed as color overlay at 1 uM after 24 hrs in dark by mitotracker red dye-based confocal microscopic analysis; type: ADME; conditions: u-87mg atcc
# Procedure, shortened: (§7)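 U87 cells held with conjugate at 1 µM, imaged 24 h later by confocal microscopy. Lysosomal FluoSpheres yellow green at 1/100,000 dilution of commercial stock; MitoTracker Red 2.5 nM for 10 min. Overlays of the conjugate signal with each organelle dye.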
# [16] = Drug uptake in mouse Colon 26 cells at 1 uM after 24 hrs in dark by flow cytometry; type: ADME, cell-based; conditions: colon 26, 24 h
# Procedure, shortened: (§8)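 Colon-26 or U87 cells seeded at 5.0 × 10⁵ per well, 24 h, then exposed to conjugate at 1 µM in the dark at 37°C for 24 h. Cells harvested, spun cold at 10°C, resuspended in cold 2% FCS in PBS, run on a BD LSR II. Analysis used the 405 nm violet laser with 780/60, 710/50 and 660/20 nm filters.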
# [17] = Drug uptake in human U87 cell lysosomes assessed as color overlay at 1 uM after 24 hrs in dark by FluoSpheres yellow green dye-based confocal microscopic analysis; type: ADME, Lysosome; conditions: u-87mg atcc; procedure, shortened: as §7
# [18] = Drug uptake in mouse colon 26 cell lysosomes assessed as color overlay at 1 uM after 24 hrs in dark by FluoSpheres yellow green dye-based confocal microscopic analysis; type: ADME, Lysosome; conditions: colon 26, 24 h; procedure, shortened: as §6
# [19] = Drug uptake in human U87 cells at 1 uM after 24 hrs in dark by flow cytometry; type: ADME, cell-based; conditions: u-87mg atcc; procedure, shortened: as §8
Structure (SMILES),EC50 [1],Drug uptake [2],Drug uptake [3],Activity [4],Drug uptake [5],Drug uptake [6],Drug uptake [7],Activity (Mus musculus [8]),Activity (Mus musculus [9]),EC50 [10],Ratio [11],Activity [12],Activity (Colon 26),Activity (U-87MG ATCC),Drug uptake [16],Drug uptake [19],further results
CCCCCCOC(C)c1c(C)c2cc3nc(c4c5[nH]c(cc6nc(cc1[nH]2)C(C)=C6CC)c(C)c5C(=O)C4)[C@@H](CCC(=O)NCCNC(=O)c1cccc(SC2=C(/C=C/C4=[N+](CCCCS(=O)(=O)[O-])c5ccc6ccccc6c5C4(C)C)CCC/C2=C\C=C2\N(CCCCS(=O)(=O)O)c4ccc5ccccc5c4C2(C)C)c1)[C@@H]3C (stereo partly specified),570 nM,Active,Active,80%,Active,Active,Active,Toxic,Toxic,1580 nM,2.5,–,–,–,–,–,–
CCCCCCOC(C)c1c(C)c2cc3nc(c4c5[nH]c(cc6nc(cc1[nH]2)C(C)=C6CC)c(C)c5C(=O)C4)[C@@H](CCC(=O)NCCCCCCNC(=O)c1cccc(SC2=C(/C=C/C4=[N+](CCCCS(=O)(=O)[O-])c5ccc6ccccc6c5C4(C)C)CCC/C2=C\C=C2\N(CCCCS(=O)(=O)O)c4ccc5ccccc5c4C2(C)C)c1)[C@@H]3C (stereo partly specified),380 nM,Active,Active,–,Active,Active,Active,–,–,200 nM,2.5,90%,Active,–,–,–,–
CCCCCCOC(C)c1c(C)c2cc3nc(c4c5[nH]c(cc6nc(cc1[nH]2)C(C)=C6CC)c(C)c5C(=O)C4)[C@@H](CCC(=O)NCCCCCCNC(=O)c1ccc(SC2=C(/C=C/C4=[N+](CCCCS(=O)(=O)[O-])c5ccc6ccccc6c5C4(C)C)CCC/C2=C\C=C2\N(CCCCS(=O)(=O)O)c4ccc5ccccc5c4C2(C)C)cc1)[C@@H]3C (stereo partly specified),590 nM,Active,Active,–,Active,Active,Active,–,–,720 nM,2.3,70%,Active,Active,–,–,–
CCCCCCOC(C)c1c(C)c2cc3nc(c4c5[nH]c(cc6nc(cc1[nH]2)C(C)=C6CC)c(C)c5C(=O)C4)[C@@H](CCC(=O)NCCNC(=O)c1ccc(SC2=C(/C=C/C4=[N+](CCCCS(=O)(=O)[O-])c5ccc6ccccc6c5C4(C)C)CCC/C2=C\C=C2\N(CCCCS(=O)(=O)O)c4ccc5ccccc5c4C2(C)C)cc1)[C@@H]3C (stereo partly specified),790 nM,Active,Active,–,Active,Active,Active,Toxic,Toxic,2510 nM,2,–,–,–,–,–,–
CCCCCCOC(C)c1c(C)c2cc3nc(c4c5[nH]c(cc6nc(cc1[nH]2)C(C)=C6CC)c(C)c5C(=O)C4)[C@@H](CCC(=O)NCCCCNC(=O)c1cccc(SC2=C(/C=C/C4=[N+](CCCCS(=O)(=O)[O-])c5ccc6ccccc6c5C4(C)C)CCC/C2=C\C=C2\N(CCCCS(=O)(=O)O)c4ccc5ccccc5c4C2(C)C)c1)[C@@H]3C (stereo partly specified),150 nM,–,Active,80%,–,–,–,–,–,180 nM,6.5,–,–,Active,Active,Active,Drug uptake [13]: Active; Drug uptake [14]: Active; Drug uptake [15]: Active; Drug uptake [17]: Active; Drug uptake [18]: Active
CCCCCCOC(C)c1c(C)c2cc3nc(c4c5[nH]c(cc6nc(cc1[nH]2)C(C)=C6CC)c(C)c5C(=O)C4)[C@@H](CCC(=O)NCCCCNC(=O)c1ccc(SC2=C(/C=C/C4=[N+](CCCCS(=O)(=O)[O-])c5ccc6ccccc6c5C4(C)C)CCC/C2=C\C=C2\N(CCCCS(=O)(=O)O)c4ccc5ccccc5c4C2(C)C)cc1)[C@@H]3C (stereo partly specified),290 nM,Active,Active,20%,Active,Active,Active,–,–,130 nM,10,–,–,–,Active,Active,–
